The values below come from ChEMBL document CHEMBL1828626, “Thiazolyl N-benzyl-substituted acetamide derivatives: synthesis, Src kinase inhibitory and anticancer activities” (2011).

Calls of active or inactive are those of the source. The calls are words filed in the database; no cut-off is given here.

The subject of assay [1] is NIH3T3. Put plainly: Inhibition of constitutively active human c-SRC527F mutant-induced growth inhibition in mouse NIH3T3 cells after 3 days by MTT assay. The format is cell-based. Put shortly:
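NIH3T3 cells carrying constitutively active human c-Src527F were seeded at 4500 cells/well in DMEM/10% FBS and left overnight. They were then exposed for 3 days at 37 °C to a 5-point 2-fold dilution series (n = 3). Growth % = (T−T0)/(C−T0) × 100; GI50 taken from curves.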

Assay [2] deals with SYF. As to the kind of experiment: Inhibition of constitutively active human c-Src527F mutant-induced growth inhibition in src, yes and fyn-deficient mouse SYF cells after 2 days by MTT assay. The format is cell-based. The essentials:
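SYF cells (Src/Yes/Fyn knockout) re-expressing c-Src527F were plated at 3500 cells/well in DMEM/10% FBS overnight. Compound was added as a 5-point 2-fold serial dilution in triplicate for 2 days at 37 °C, 5% CO2. GI50 comes from growth % = (T−T0)/(C−T0) × 100, with T0 from day-zero wells.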

For assay [3], the system named is HT-29. As to the kind of experiment: Antiproliferative activity against c-Src overexpressing human HT-29 cells at 50 uM after 24 to 72 hrs relative to control. The format is functional. Put shortly:
(§1)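 Cells cultured in EMEM (HT-29, BT-20) or RPMI (CCRF-CEM) with 10% FBS at 37 °C, 5% CO2. Seeded at 5000 cells/well and treated 72 h after seeding with 50 μM compound, in triplicate, for 24-72 h. CellTiter 96 AQueous One reagent added for 1 h; formazan A490. Survival is (treated − medium blank)/(untreated control − blank) × 100%.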

The subject of assay [4] is CCRF-CEM. Put plainly: Antiproliferative activity against human CCRF-CEM cells at 50 uM after 72 hrs relative to control. The format is functional. The essentials:
as §1

The subject of assay [5] is BT-20. As to the kind of experiment: Antiproliferative activity against human BT20 cells at 50 uM after 72 hrs relative to control. It counts as functional. The essentials: as §1
The test system of assay [6] is BT-20. Put plainly: Antiproliferative activity against human BT20 cells at 10 uM after 72 hrs relative to control. The format is functional, cell-based. The essentials:
(§2)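 BT-20 in EMEM or CCRF-CEM in RPMI, with 10% FBS, at 37 °C, 5% CO2. Seeded at 5000 cells/well and exposed 72 h after seeding to 10 μM agent, in triplicate. Readout is CellTiter 96 AQueous One, 1 h, A490. Growth is given as percent of untreated control after medium-blank subtraction.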

The subject of assay [7] is CCRF-CEM. Put plainly: Antiproliferative activity against human CCRF-CEM cells at 10 uM after 72 hrs relative to control. It counts as functional, cell-based. The essentials: as §2

On to `Cc1ccc(CNC(=O)Cc2csc(-c3ccc(OCCN4CCOCC4)cc3)n2)cc1`, for which the GI50 was 4.76 µM in assay [1] and 7.23 µM in assay [2]. The Activity was 54% in assay [3] and 61% in assay [4].

On to `O=C(Cc1csc(-c2ccc(OCCN3CCOCC3)cc2)n1)NCc1ccccc1`, for which the Activity in assay [5] and in assay [4] was 30% each time. Also, the GI50 worked out at 1.34 µM in assay [1] and 2.3 µM in assay [2].

As for `O=C(Cc1csc(-c2ccc(OCCN3CCOCC3)cc2)n1)NCc1ccc(Cl)c(Cl)c1`, the GI50 in assay [1] is 12.3 µM; in assay [2], 12.5 µM. The Activity came to 54% in assay [3] and 69% in assay [4].

For the molecule `O=C(Cc1csc(-c2ccc(OCCN3CCOCC3)cc2)n1)NCc1ccc(F)cc1`, the GI50 in assay [1] was found to be 1.49 µM; in assay [2], 2.51 µM. The Activity was determined as 54% in assay [3] and 71% in assay [4].

For the molecule `O=C(Cc1csc(-c2ccc(OCCN3CCOCC3)cc2)n1)NCc1ccccc1Cl`, the Activity in assay [5] and in assay [4] was 30% each time. The GI50 in assay [1] is 7.93 µM; in assay [2], 13 µM.

For the molecule `O=C(Cc1ccc(-c2ccc(OCCN3CCOCC3)cc2)cn1)NCc1ccccc1`, the results for the 50% growth inhibitory concentration (GI50) in assay [1] and in assay [2] were 0.023 µM and 0.039 µM, respectively.

In the case of `COc1cccc2c1C(=O)c1c(O)c3c(c(O)c1C2=O)C[C@@](O)(C(=O)CO)C[C@@H]3O[C@H]1C[C@H](N)[C@H](O)[C@H](C)O1`, the outcome in assay [6] and in assay [7] was Active.
